# Hck-Nef inh = blocks Nef-activated human Hck kinase; P08631; Recombinant Hck-YEEI plus Nef, Z-Lyte FRET kinase assay; inhibition, % at 20 µM; 220,000 tested, 0.68% active; AID 463187;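 active means Hck-Nef kinase inhibition above about 50%, limit read from the data; inactive means inhibition below that limit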;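 further: 0% = DMSO with Hck plus Nef and 100% = Hck alone without Nef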
# Rad51 HR inh = blocks human Rad51 in homologous recombination. hRad51 DNA strand exchange, fluorescence dequenching. AID 1385. 200,000 tested, 0.085% active. inhibition, % at 10 µM;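 active means inhibition above 40% at the single screening dose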;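 further: 0% = DMSO control wells and 100% = blanks with heterologous ssDNA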
#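 System: hRad51 filaments on single-stranded DNA; reagent: Fluorescein- and BHQ1-tagged 47-mer duplex; compound dosing: one concentration, 10 µM final; timing: filaments 15 min 37 °C, then compound 30 min; measured by: fluorescein emission 520 nm, excitation 485 nm; benchmarks: per-plate controls and blanks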
# MDM2 E3 inh = inhibitors of human Mdm2 E3 ubiquitin ligase; 210,000 tested, 0.11% active; Q00987; cell-based MDM2 ubiquitination luciferase reporter, 2 h; 0 = plate control, 100 = twice control, blank-subtracted; signal enhancement, % at 5 µM;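 active means signal enhancement of 30% or more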;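 further: luminescence tracks abundance of the self-degrading MDM2-luciferase fusion protein; higher signal means inhibition of MDM2 E3 ligase activity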
#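 Material: Stable MDM2–luciferase fusion reporter cells | Amount: 2000 cells seeded into each well | Dosing: One concentration, 5 µM, with 0.2% DMSO | Incubation: 4 h cell settling then 2 h compound exposure, 37 °C | Measured by: Luciferase luminescence | Read-out basis: % enhancement relative to plate controls after blank subtraction | Benchmarks: Control and blank well means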
# PERK inhibitor = inhibitors of human PERK kinase. CHO PERK-DD fusion, SEAP luminescence translation reporter. 220,000 tested, 0.17% active. Q9NZJ5. AID 1416. inhibition, % at 5.6 µM;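 active means inhibition above the mean inhibition of all tested compounds plus 3 SD, set separately per screening campaign, cut at about 2.9% in these data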;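 further: PERK kinase domain activated by AP20187 dimerizer at 100 nM; 0% = DMSO with dimerizer and 100% = rapamycin at 8.4 µM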
# PKD1 kinase inh = blocks activity of human protein kinase D1. Q15139. PKD1 kinase fluorescence polarization assay. inhibition, % (concentration not given with the values). 200,000 tested, 0.056% active; in the data active means inhibition above about 50%
# Target sequence (Q15139 whole entry, looked up): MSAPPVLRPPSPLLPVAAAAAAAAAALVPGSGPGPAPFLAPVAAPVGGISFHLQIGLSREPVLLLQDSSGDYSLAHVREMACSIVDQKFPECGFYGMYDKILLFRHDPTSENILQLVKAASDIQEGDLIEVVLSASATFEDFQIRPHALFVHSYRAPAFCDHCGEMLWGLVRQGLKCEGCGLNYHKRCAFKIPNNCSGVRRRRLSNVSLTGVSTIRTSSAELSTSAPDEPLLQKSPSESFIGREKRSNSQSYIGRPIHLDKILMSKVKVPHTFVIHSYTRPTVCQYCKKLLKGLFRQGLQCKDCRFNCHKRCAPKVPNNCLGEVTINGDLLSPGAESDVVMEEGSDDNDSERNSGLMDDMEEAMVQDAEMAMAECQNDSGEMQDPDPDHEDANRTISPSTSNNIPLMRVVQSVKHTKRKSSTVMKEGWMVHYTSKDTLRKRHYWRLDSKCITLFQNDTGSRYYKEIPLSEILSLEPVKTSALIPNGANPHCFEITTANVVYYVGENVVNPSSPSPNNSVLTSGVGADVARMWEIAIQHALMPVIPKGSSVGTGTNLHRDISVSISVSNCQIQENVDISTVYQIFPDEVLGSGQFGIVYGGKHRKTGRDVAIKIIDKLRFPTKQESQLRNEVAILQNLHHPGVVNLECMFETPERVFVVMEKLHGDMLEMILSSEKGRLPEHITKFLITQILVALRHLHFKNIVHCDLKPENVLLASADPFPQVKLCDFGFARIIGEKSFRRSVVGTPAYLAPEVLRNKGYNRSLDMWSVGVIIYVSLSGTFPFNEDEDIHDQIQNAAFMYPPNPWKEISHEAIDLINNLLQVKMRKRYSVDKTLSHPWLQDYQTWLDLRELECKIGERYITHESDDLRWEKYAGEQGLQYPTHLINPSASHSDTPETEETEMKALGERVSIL
# TAG inh = reduces triacylglycerol accumulation in H9c2 cells; Nile Red lipid (TAG) fluorescence; cells loaded with 200 µM oleic acid; inhibition, % at 12.5 µM; 230,000 tested, 0.66% active;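 active means pattern-corrected inhibition of lipid staining of at least 50% with the nuclear-stain viability signal not falling by more than 50%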;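 further: 0% = DMSO wells and 100% = triacsin C control wells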
# Hck Nef conf = Hck-Nef kinase inhibition, confirmation; shares compounds with Hck-Nef inh; Recombinant Hck-YEEI:Nef, Z-Lyte FRET kinase assay; calls only at 10 µM; 1,300 tested, 28% active; AID 463188;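 active means average inhibition of at least 50%, with Z-scores no higher than 3 in both the phospho-tyrosine peptide and fluorescence counterscreens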
# Numbers without * were called inactive; i = inactive; nt = no result given; + = active, no number. Most compounds without a hit are left out; they make up all but 1.3% or so of the library.
SMILES,Hck-Nef inh,Rad51 HR inh,MDM2 E3 inh,PERK inhibitor,PKD1 kinase inh,TAG inh,Hck Nef conf
O=C(C1CCN(S(=O)(=O)c2ccc(F)cc2)CC1)N1CCCC(C(F)(F)F)C1 (stereo unspecified),nt,nt,nt,nt,nt,4.2,nt
COc1cc(C2c3cc4c(cc3OC(N3CCCC3)C2C)OCO4)cc(OC)c1O (stereo unspecified),nt,nt,nt,nt,nt,3.2,nt
NS(=O)(=O)c1ccc(CCNC(=O)COC(=O)C2CCN(c3ccc(C(F)(F)F)cn3)CC2)cc1,nt,nt,nt,nt,nt,4.9,nt
COc1ccc(-c2sc3cc4c(cc3c2C#CC2(N)CCCCC2)OCO4)cc1,nt,nt,nt,nt,nt,59.2*,nt
CC(=O)COc1nc2c(c(-c3ccco3)c1C#N)CCc1ccccc1-2,56.0*,-19.8,-0.2,0.0,nt,nt,i
CCOC(=O)C1(C)CCCCCN1C(=O)c1ccco1 (stereo unspecified),nt,nt,nt,nt,nt,4.0,nt
c1ccc(-c2cc(-c3nnc4n3N=C(c3ccc5ccccc5c3)CS4)[nH]n2)cc1,53.7*,-0.3,-7.1,-0.1,-11.3,nt,+
Cc1nc2ccc(NC(=O)c3cc(S(=O)(=O)N(C)c4ccccc4)ccc3Cl)cc2s1,52.2*,nt,-29.9,-0.9,-11.9,nt,+
CCOc1cc(/C=N/NC(=O)c2c(-c3ccccc3)noc2C)ccc1O,9.3,21.4,-19.2,0.0,3.8,nt,nt
CC(=O)Nc1nc(C)c(-c2csc(Nc3cccc([N+](=O)[O-])c3)n2)s1,50.9*,2.9,-27.6,-0.9,0.3,nt,i
Cc1ccc(NC(=O)CN(C)Cc2nc3c(Br)cc(Br)cc3c(=O)[nH]2)cc1,73.9*,-5.6,-14.8,0.0,-7.7,19.0,+
CC(=O)Nc1ccc(-c2csc(NC(=O)C3CC(=O)N(c4ccc5c(c4)OCCO5)C3)n2)cc1 (stereo unspecified),50.9*,1.2,nt,1.4,nt,17.2,i
CN(C)c1cc[n+](CC(=O)c2ccc(OC(F)F)cc2)cc1,17.9,nt,nt,0.9,nt,-15.0,nt
COc1ccc(C(=O)Nc2cccc(-c3cc4ccccc4oc3=O)c2)cc1[N+](=O)[O-],96.3*,-8.2,-11.5,0.0,0.8,nt,+
O=C(O)c1cccc(N2C(=O)/C(=C/c3ccc(SCc4ccc(Cl)cc4)o3)SC2=S)c1,82.3*,-133.9,-20.8,2.5,-4.4,-21.9,+
O=C(NN1C(=O)/C(=C/C=C/c2ccco2)SC1=S)c1ccccc1O,82.6*,-50.5,-7.7,0.9,nt,-6.1,+
COc1ccc(C(=O)CCc2ccccc2)c(O)c1,nt,nt,nt,nt,nt,3.7,nt
COc1ccc(S(=O)(=O)N2CCOCC2)cc1NC(=O)CCCOc1ccc(C(C)=O)cc1,nt,nt,nt,nt,nt,4.1,nt
CCSc1nc2c(cnn2-c2ccccc2)c(=O)n1N,58.9*,19.5,-23.8,0.9,nt,2.7,+
O=C1C=CC(=O)c2c(O)c(N3CCN(CCO)CC3)c(Cl)c(O)c21,nt,nt,nt,nt,nt,100.2*,nt
C/C(CC(=O)Nc1ccc(C)c(Cl)c1)=N\NC(=O)c1ccncc1,-31.3,6.2,14.8,1.6,-8.4,-0.8,nt
CC(C)(C)SCCNC(=O)c1ccccc1,54.2*,8.6,-14.3,-0.5,5.6,17.4,i
COC(=O)c1ccccc1S(=O)(=O)N1CCC(C(=O)OCc2cccc(OC)c2OC)CC1,nt,nt,nt,nt,nt,5.3,nt
Cc1ccc(CN2CC(C(=O)NCCC3=CCCCC3)CC2=O)cc1 (stereo unspecified),nt,nt,nt,nt,nt,4.7,nt
Cc1ccc(-n2nc(-c3ccco3)cc2C(=O)O)c(C)c1,55.1*,-30.0,7.4,0.7,-1.7,1.5,i
SMILES,Hck-Nef inh,Rad51 HR inh,MDM2 E3 inh,PERK inhibitor,PKD1 kinase inh,TAG inh,Hck Nef conf
Nc1[nH]nc2nc(N3CCOCC3)nc(-c3ccccc3)c12,67.4*,-6.3,-12.3,0.1,-10.2,5.6,+
O=c1[nH][nH]cc1C=Nc1ccc(Oc2ccccc2)cc1,163.8*,1.9,-3.5,2.0,-1.6,-5.0,+
C=CCNC(=O)c1onc(CSc2ccc(F)c(F)c2)c1C(=O)O,0.2,-1.2,-12.3,3.1*,-20.2,-41.7,nt
CC1(C(=O)O)CCCN(C(=O)c2cccnc2Oc2ccccc2)C1 (stereo unspecified),nt,nt,nt,nt,nt,2.1,nt
Cc1ccc(O)c(-c2cc(-c3ccccc3C)[nH]n2)c1,51.7*,nt,-21.2,-0.1,-2.2,-8.6,+
Cc1ccc(C)c(Oc2cc(NN3CCCCC3)c([N+](=O)[O-])cc2[N+](=O)[O-])c1,nt,nt,nt,nt,nt,5.2,nt
O=C(O)CCCN1C(=O)/C(=C/C=C/c2ccco2)SC1=S,83.5*,-17.5,-37.7,0.2,nt,-11.5,i
Cc1cc(NC(=O)CSc2nc(C(C)(C)C)nc3ccccc23)no1,24.0,-5.9,4.0,-1.0,-5.4,-12.6,nt
O=C(Nc1cc(C(=O)N2CCN(c3ccccc3O)CC2)ccc1Cl)c1cccs1,nt,nt,nt,nt,nt,-0.3,nt
Cc1ccc(S(=O)(=O)N(C)C)cc1NC(=S)NCc1ccco1,113.0*,7.4,0.5,1.8,1.0,-24.3,+
O=C(CN1C(=O)COc2ccc(Cl)cc21)Nc1ccccn1,nt,nt,nt,nt,nt,-9.1,nt
CC(=O)n1cc([C@H]2C=C(C(=O)NCc3ccccc3)O[C@@H](OCc3ccc(CO)cc3)C2)c2ccccc21,53.4*,-5.2,nt,-0.8,-3.6,21.6,+
Cc1ccc(S(=O)(=O)N2CCN(C(=O)C3CSC4(C)CCC(=O)N34)CC2)cc1C (stereo unspecified),nt,nt,nt,nt,nt,-6.2,nt
O=c1c(C(c2ccccc2)c2c(O)sc3ccccc3c2=O)c(O)sc2ccccc12,68.3*,-0.4,-14.8,1.8,-12.2,nt,+
O=c1[nH]c(O)c(/C=C2\C=Nc3ccccc32)[nH]1,59.6*,-12.1,-7.8,0.3,nt,nt,i
COC(=O)c1c(NC(=O)c2cccc(S(=O)(=O)N3CCN(C)CC3)c2)sc(C)c1C,nt,nt,nt,nt,nt,-18.5,nt
CC/C(=N\NC(=O)CCC(=O)NCc1ccccc1)c1ccc(O)cc1,24.6,9.6,-0.5,1.3,-0.7,29.6,nt
